Results as given in ChEMBL document CHEMBL1148478, “Benzo[f]azino[2,1-a]phthalazinium cations: novel DNA intercalating chromophores with antiproliferative activity” (2004).
The source made the active and inactive calls. The calls are words filed in the database; no cut-off is given here.

What was measured:
HeLa [1] = experiment: In vitro antiproliferative activity against human HeLa-APL cervix cell line; format: functional
How it was run: (§1)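 SRB colorimetric growth assay. Cells seeded at 5×10^3 per well in RPMI and left to attach in drug-free medium for 18 h. Compounds were then added in DMSO/H2O 3:7 and exposed for 72 h. Cells were fixed with cold 50% TCA for 60 min at 4 °C and stained with 0.4% SRB for 10 min. Bound dye was solubilized in Tris and OD read at 490 nm. GI50 was derived from control, test and time-zero OD. Triplicate; values above 10 μM were scored NS.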

LoVo [2] = experiment: In vitro antiproliferative activity against human LOVO colon cell line; format: functional; how it was run: as §1
IGROV-1 [3] = experiment: In vitro antiproliferative activity against human IGROV ovarian cell line; format: functional; how it was run: as §1
LoVo [4] = experiment: In vitro antiproliferative activity against human LOVO-DOX colon cell line; format: functional; how it was run: as §1
A549 [5] = experiment: In vitro antiproliferative activity against human A-549 NSCL cell line; format: functional; how it was run: as §1
DU-145 [6] = experiment: In vitro antiproliferative activity against human DU-145 prostate cell line; format: functional; how it was run: as §1
HT-29 [7] = experiment: In vitro antiproliferative activity against human HT-29 colon cell line; format: functional; how it was run: as §1
HeLa [8] = experiment: In vitro antiproliferative activity against human HeLa cervix cell line; format: functional; how it was run: as §1
K562 [9] = experiment: In vitro antiproliferative activity against human K-562 cell line; format: functional; how it was run: as §1
SK-MEL-28 [10] = experiment: In vitro antiproliferative activity against human MEL-28 melanoma cell line; format: functional; how it was run: as §1
PANC-1 [11] = experiment: In vitro antiproliferative activity against human PANC-1 pancreas cell line; format: functional; how it was run: as §1
SK-BR-3 = experiment: In vitro antiproliferative activity against human SK-BR-3 breast cell line; format: functional; how it was run: as §1
IGROV-1 [12] = experiment: In vitro antiproliferative activity against human IGROV-ET ovarian cell line; format: functional; how it was run: as §1
LNCaP = experiment: In vitro antiproliferative activity against human LN-caP prostate cell line; format: functional; how it was run: as §1
K562 [13] = experiment: In vitro antiproliferative activity against human K-562 cell line; NS = Not significant; format: functional, cell-based; how it was run: as §1
PANC-1 [14] = experiment: In vitro antiproliferative activity against human PANC-1 pancreas cell line; NS = Not significant; format: functional, cell-based; how it was run: as §1
LoVo [15] = experiment: In vitro antiproliferative activity against human LOVO-DOX colon cell line; NS = Not significant; format: functional, cell-based; how it was run: as §1
HeLa [16] = experiment: In vitro antiproliferative activity against human HeLa cervix cell line; NS = Not significant; format: functional, cell-based; how it was run: as §1
IGROV-1 [17] = experiment: In vitro antiproliferative activity against human IGROV-ET ovarian cell line; NS = Not significant; format: functional, cell-based; how it was run: as §1
HeLa [18] = experiment: In vitro antiproliferative activity against human HeLa-APL cervix cell line; NS = Not significant; format: functional, cell-based; how it was run: as §1
HT-29 [19] = experiment: In vitro antiproliferative activity against human HT-29 colon cell line; NS = Not significant; format: functional, cell-based; how it was run: as §1
LoVo [20] = experiment: In vitro antiproliferative activity against human LOVO colon cell line; NS = Not significant; format: functional, cell-based; how it was run: as §1
DU-145 [21] = experiment: In vitro antiproliferative activity against human DU-145 prostate cell line; NS = Not significant; format: functional, cell-based; how it was run: as §1
A549 [22] = experiment: In vitro antiproliferative activity against human A-549 NSCL cell line; NS = Not significant; format: functional, cell-based; how it was run: as §1
SK-MEL-28 [23] = experiment: In vitro antiproliferative activity against human MEL-28 melanoma cell line; NS = Not significant; format: functional, cell-based; how it was run: as §1

Row | Compound | GI50 (HeLa [1]) [nM] | GI50 (LoVo [2]) [nM] | GI50 (LoVo [4]) [nM] | GI50 (A549 [5]) [nM] | GI50 (DU-145 [6]) [nM] | GI50 (HT-29 [7]) [nM] | GI50 (HeLa [8]) [nM] | GI50 (K562 [9]) [nM] | GI50 (SK-MEL-28 [10]) [nM] | GI50 (PANC-1 [11]) [nM] | GI50 (SK-BR-3) [nM] | GI50 (LNCaP) [nM] | GI50 (LoVo [15]) | GI50 (HeLa [18]) | GI50 (IGROV-1 [3]) [nM] | GI50 (IGROV-1 [12]) [nM] | GI50 (IGROV-1 [17]) | also measured
1 | CCOc1ccc(-c2n[n+]3ccccc3c3ccc4ccccc4c23)cc1 | 5000 | 2900 | 8000 | 3000 | 4800 | 1100 | 3100 | 1200 | 2600 | 2100 | 1200 | 500 |  |  | 3800 | 8600 |  | 
2 | COc1cccc2c1C(=O)c1c(O)c3c(c(O)c1C2=O)C[C@@](O)(C(=O)CO)C[C@@H]3O[C@H]1C[C@H](N)[C@H](O)[C@H](C)O1 [DOXORUBICIN] | 10 | 10 | 2400 | 70 | 20 | 3100 | 10 | 30 | 3100 | 3500 | 1100 | 20 |  |  | 4400 | 2400 |  | 
3 | Cc1cc[n+]2nc(-c3ccccc3)c3c4ccccc4ccc3c2c1 |  |  |  |  |  |  |  |  | 8400 |  | 4600 | 4000 | inactive | inactive | 6500 |  | inactive | GI50 (K562 [13]): inactive; GI50 (PANC-1 [14]): inactive; GI50 (HeLa [16]): inactive; GI50 (HT-29 [19]): inactive; GI50 (LoVo [20]): inactive; GI50 (DU-145 [21]): inactive; GI50 (A549 [22]): inactive
4 | c1ccc(-c2n[n+]3ccccc3c3ccc4ccccc4c23)cc1 |  |  |  |  |  |  |  | 7600 |  |  | 9700 | 5200 | inactive | inactive | 100 |  | inactive | GI50 (PANC-1 [14]): inactive; GI50 (HeLa [16]): inactive; GI50 (SK-MEL-28 [23]): inactive; GI50 (HT-29 [19]): inactive; GI50 (LoVo [20]): inactive; GI50 (DU-145 [21]): inactive; GI50 (A549 [22]): inactive
5 | Cc1ccc2c(ccc3c4ccc5ccccc5c4c(-c4ccccc4)n[n+]23)c1 |  | 400 | 3600 | 600 | 500 | 400 | 500 | 200 | 500 | 700 | 500 | 200 |  | inactive | 500 | 1800 |  | 
6 | CCOc1ccc(-c2n[n+]3c4ccccc4ccc3c3ccc4ccccc4c23)cc1 | 7400 | 6300 |  | 6000 | 5800 | 5400 | 4600 | 6700 | 5300 | 4900 | 3900 | 2600 | inactive |  | 2600 |  | inactive | 
7 | CCOc1ccc(-c2n[n+]3c4ccc(C)cc4ccc3c3ccc4ccccc4c23)cc1 | 600 | 300 |  | 500 | 500 | 200 | 300 | 100 | 400 | 400 | 500 | 70 | inactive |  | 400 | 1700 |  | 

Continued, in another order:

Row | GI50 (HeLa [1]) [nM] | GI50 (LoVo [2]) [nM] | GI50 (LoVo [4]) [nM] | GI50 (A549 [5]) [nM] | GI50 (DU-145 [6]) [nM] | GI50 (HT-29 [7]) [nM] | GI50 (HeLa [8]) [nM] | GI50 (K562 [9]) [nM] | GI50 (SK-MEL-28 [10]) [nM] | GI50 (PANC-1 [11]) [nM] | GI50 (SK-BR-3) [nM] | GI50 (LNCaP) [nM] | GI50 (LoVo [15]) | GI50 (HeLa [18]) | Compound | GI50 (IGROV-1 [3]) [nM] | GI50 (IGROV-1 [12]) [nM] | GI50 (IGROV-1 [17]) | also measured
8 | 1400 | 1000 | 7000 | 800 | 1800 | 600 | 1300 | 600 | 1200 | 1000 | 500 | 400 |  |  | CCOc1ccc(-c2n[n+]3c(C)cccc3c3ccc4ccccc4c23)cc1 | 2400 | 4500 |  | 
9 | 4100 | 3000 | 5400 | 4200 | 3100 | 1200 | 3800 | 1500 | 2500 | 3400 | 500 | 400 |  |  | Cc1cccc2c3ccc4ccccc4c3c(-c3ccccc3)n[n+]12 | 1700 | 2900 |  | 
10 | 100 | 600 | 3500 | 800 | 1000 | 400 | 700 | 400 | 1000 | 1300 | 500 | 300 |  |  | c1ccc(-c2n[n+]3c4ccccc4ccc3c3ccc4ccccc4c23)cc1 | 500 | 2000 |  | 
